Key:
[1] = molecular target: Transthyretin (Homo sapiens) (UniProt P02766); assay: Inhibition of wild type TTR fibril formation at OD400; type: functional
Outline: (§1)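 Stagnant fibril formation assay. TTR at 0.4 mg/mL in 10 mM sodium phosphate, 100 mM KCl, 1 mM EDTA, pH 7.6, was preincubated 30 min at 37 °C with compound added from DMSO stock. Acetate buffer then lowered the pH to 4.2 (wild type) or 5 (V30M, L55P), and samples stood unagitated 72 h at 37 °C. After vortexing, turbidity was read at 400 nm and expressed as percent of the no-inhibitor sample. Triplicates.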

[2] = molecular target: Transthyretin (Homo sapiens) (UniProt P02766); assay: Inhibition of V30M TTR fibril formation at OD400; type: functional; outline: as §1
[3] = molecular target: Transthyretin (Homo sapiens) (UniProt P02766); assay: Inhibition of L55P TTR fibril formation was measured at OD400.; type: functional; outline: as §1
[4] = molecular target: Transthyretin (Homo sapiens) (UniProt P02766); assay: (§2) Quaternary structure of the soluble protein after incubation of 3.6 uM of compound; type: functional
[5] = molecular target: Transthyretin (Homo sapiens) (UniProt P02766); assay: Quaternary structure of the soluble protein after incubation of 10.8 uM of compound
[6] = molecular target: Transthyretin (Homo sapiens) (UniProt P02766); assay: as §2; type: functional; remark: listed apart in the source
[7] = molecular target: Transthyretin (Homo sapiens) (UniProt P02766); assay: as §2; type: functional; remark: listed apart in the source
[8] = molecular target: Transthyretin (Homo sapiens) (UniProt P02766); assay: Quaternary structure of the soluble protein after incubation of 3.6 uM wild type TTR with 10.8 uM of compound; type: functional
Outline: (§3)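 3.6 µM TTR (wild type, V30M or L55P) was held 72 h with 10.8 µM compound under stagnant fibril formation conditions at the variant's pH maximum. Precipitate was removed by spinning at 14 000 rpm, and the supernatant was analysed by analytical ultracentrifugation to give % tetramer, monomer and aggregate and MW.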

[9] = molecular target: Transthyretin (Homo sapiens) (UniProt P02766); assay: Quaternary structure of the soluble protein after incubation of 3.6 uM V30M TTR with 10.8 uM of compound; type: functional; outline: as §3
[10] = molecular target: Transthyretin (Homo sapiens) (UniProt P02766); assay: Quaternary structure of the soluble protein after incubation of 3.6 uM L55P TTR with 10.8 uM of compound; type: functional; outline: as §3
[11] = First dissociation constant of the binding of compound to V30M TTR; type: functional
Outline: (§4)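 Isothermal titration calorimetry at pH 7.6 (100 mM phosphate, 100 mM KCl, 1 mM EDTA). A 435 µM ligand solution in this buffer, concentration set by ε280 = 10 400 M-1 cm-1, was titrated into cells holding 21.1 µM wild type, 20.1 µM V30M or 20.0 µM L55P TTR.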

[12] = molecular target: Transthyretin (Homo sapiens) (UniProt P02766); assay: First dissociation constant of the binding of compound to wild type TTR; type: functional; outline: as §4
[13] = Second dissociation constant of the binding of compound to V30M TTR; type: functional; outline: as §4
[14] = molecular target: Transthyretin (Homo sapiens) (UniProt P02766); assay: First dissociation constant of the binding of compound to L55P TTR; type: functional; outline: as §4
[15] = molecular target: Transthyretin (Homo sapiens) (UniProt P02766); assay: Second dissociation constant of the binding of compound to L55P TTR; type: functional; outline: as §4
[16] = molecular target: Transthyretin (Homo sapiens) (UniProt P02766); assay: Second dissociation constant of the binding of compound to wild type TTR; type: functional; outline: as §4

| SMILES | Formation [1] [%] | Formation [2] [%] | Formation [3] [%] | also measured |
| --- | --- | --- | --- | --- |
| CC(C)c1ccccc1Nc1c(Cl)cccc1Cl | 85 | 80 | 90 |  |
| OCCc1ccccc1Nc1c(Cl)cccc1Cl | 60 | 62 | 90 |  |
| O=C(O)c1ccccc1Nc1cc(Cl)cc(Cl)c1 | 34 | 30 | 50 |  |
| COC(=O)Cc1ccccc1Nc1c(Cl)cccc1Cl | 78 | 90 | 90 |  |
| O=C(O)Cc1ccccc1Nc1c(Cl)cc(C(=O)O)cc1Cl | 32 | 28 | 45 | Tetramer [4]: > 95%; Monomer [5]: 5%; Tetramer [6]: 95%; Tetramer [7]: 95% |
| CCc1ccccc1Nc1c(Cl)cccc1Cl | 82 | 70 | 85 |  |
| ClCCc1ccccc1Nc1c(Cl)cccc1Cl | 75 | 70 | 90 |  |
| O=C(O)c1cc(Cl)c(Nc2ccc([N+](=O)[O-])cc2)c(Cl)c1 | 40 | 33 | 75 | Aggregate [8]: 7%; Tetramer [8]: 93%; Aggregate [9]: 10%; Tetramer [9]: 90%; Tetramer [10]: > 95% |
| NC(=O)Cc1ccccc1Nc1c(Cl)cccc1Cl | 65 | 67 |  |  |
| O=C(O)Cc1ccccc1Nc1cc(Cl)cc(Cl)c1 | 30 | 27 | 53 | Tetramer [4]: > 95%; Aggregate [5]: 24%; Tetramer [6]: > 95%; Tetramer [7]: 76% |
| O=C(O)c1ccccc1Nc1c(Cl)cccc1Cl | 30 | 27 |  |  |
| CCCc1ccccc1Nc1c(Cl)cccc1Cl | 100 | 85 | 90 |  |
| O=C(O)Cc1ccccc1Nc1c(Cl)cccc1Cl | 35 | 33 | 72 | Kd1 [11]: 160 nM; Kd1 [12]: 60 nM; Kd2 [13]: 3.9 µM; Kd1 [14]: 380 nM; Kd2 [15]: 6.18 µM; Kd2 [16]: 1200 nM |
